Molecular target: T1, NAD-dependent protein deacetylase sirtuin-3, mitochondrial (Homo sapiens, UniProt Q9NTG7)
T1 sequence (Q9NTG7 whole entry): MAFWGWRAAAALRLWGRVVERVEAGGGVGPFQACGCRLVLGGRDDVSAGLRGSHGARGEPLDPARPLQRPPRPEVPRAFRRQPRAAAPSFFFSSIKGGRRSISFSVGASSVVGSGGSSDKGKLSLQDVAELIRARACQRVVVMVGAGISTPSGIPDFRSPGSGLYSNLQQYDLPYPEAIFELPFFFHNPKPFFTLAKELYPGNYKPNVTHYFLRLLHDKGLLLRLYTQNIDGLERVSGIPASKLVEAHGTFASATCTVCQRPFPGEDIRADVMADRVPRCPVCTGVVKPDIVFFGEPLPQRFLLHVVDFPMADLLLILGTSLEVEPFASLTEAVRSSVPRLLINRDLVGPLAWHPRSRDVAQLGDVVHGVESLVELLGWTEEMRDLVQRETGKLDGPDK
Experiment: Activation of N-terminal his-tagged human SIRT3 (114 to 380 residues) expressed in Escherichia coli in presence of NAD+ by Mass spectrometry assay
Summary of the method: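 Mass-spectrometric deacetylation assay using coupled-assay components (1.5 µM Sirt3, 50 µM peptide, 100 µM NAD+, compound 100 µM) in 50 mM Na-phosphate pH 7.8 plus 0.05 µg/µL PNCA to remove nicotinamide; product and substrate peptides quantified.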

## CCOC(=O)C1=CN(C(=O)c2cc(OC)c(OC)c(OC)c2)C=C(C(=O)OCC)C1c1ccccc1
  EC50: 100 µM
